pEC50, pKi: −log10 of the molar value. Like-named read-outs stand apart in the source and are kept apart here.
What was measured:
δ-opioid receptor (DOR) [1] = molecular target: T1, δ-opioid receptor (DOR) (Rattus norvegicus, UniProt P33533); test: Agonist stimulation of [35S]GTPγS binding, C6-DOR membranes; type: biochemical; conditions: dns: does not stimulate; for EC50 DOR: [35S]GTPγS binding, mean (S.E.M.), n=3; for % stimulation DOR: percent maximal stimulation relative to DPDPE at 10 µM
Summary of the method: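 C6 rat glioma cells stably expressing rat DOR; membranes (10–20 µg protein) incubated 1 h at 25°C in 50 mM Tris-HCl, 100 mM NaCl, 5 mM MgCl2, pH 7.4, with 0.1 nM [35S]GTPγS, 30 µM GDP and varying test compound.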

κ-opioid receptor (KOR) [2] = molecular target: T2, κ-opioid receptor (KOR) (Homo sapiens, UniProt P41145); test: Agonist stimulation of [35S]GTPγS binding, CHO-KOR membranes; type: biochemical; conditions: for EC50 KOR: [35S]GTPγS binding, mean (S.E.M.), n=3 (footnote d: n=2), dns: does not stimulate
T2 sequence (P41145 whole entry): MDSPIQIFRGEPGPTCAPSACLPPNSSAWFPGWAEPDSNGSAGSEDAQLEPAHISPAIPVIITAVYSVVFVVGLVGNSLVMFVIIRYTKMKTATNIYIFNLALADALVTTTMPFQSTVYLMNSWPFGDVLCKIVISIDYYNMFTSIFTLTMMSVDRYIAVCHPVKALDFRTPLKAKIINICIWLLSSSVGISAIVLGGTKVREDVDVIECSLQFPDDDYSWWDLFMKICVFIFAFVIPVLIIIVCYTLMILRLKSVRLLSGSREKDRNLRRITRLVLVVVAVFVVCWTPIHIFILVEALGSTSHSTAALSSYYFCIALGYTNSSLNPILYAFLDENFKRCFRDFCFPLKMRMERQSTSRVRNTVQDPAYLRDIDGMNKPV

µ-opioid receptor (MOR) [3] = molecular target: T3, µ-opioid receptor (MOR) (Rattus norvegicus, UniProt P33535); conditions: relative to DAMGO at 10 µM; previously published, ref [1]; cited from earlier work
T3 sequence (P33535 whole entry): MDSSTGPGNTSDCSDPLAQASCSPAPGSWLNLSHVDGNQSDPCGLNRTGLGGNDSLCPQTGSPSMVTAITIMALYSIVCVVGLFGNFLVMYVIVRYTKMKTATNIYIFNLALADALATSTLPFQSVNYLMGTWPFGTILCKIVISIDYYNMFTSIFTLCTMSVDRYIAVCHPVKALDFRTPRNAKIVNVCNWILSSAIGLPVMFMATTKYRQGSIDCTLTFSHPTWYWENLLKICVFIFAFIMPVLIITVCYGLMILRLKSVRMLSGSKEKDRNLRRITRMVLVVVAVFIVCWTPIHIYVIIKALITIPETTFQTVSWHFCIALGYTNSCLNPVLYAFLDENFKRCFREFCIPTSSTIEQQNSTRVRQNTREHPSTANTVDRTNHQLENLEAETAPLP

κ-opioid receptor (KOR) [4] = molecular target: T2, κ-opioid receptor (KOR); conditions: [35S]GTPγS binding; dns: does not stimulate; previously published, ref [1]; cited from earlier work
δ-opioid receptor (DOR) [5] = molecular target: T1, δ-opioid receptor (DOR); conditions: [35S]GTPγS binding; dns: does not stimulate; previously published, ref [1]; cited from earlier work
Plasma stability testing = type: in vitro ADME; conditions: in plasma after 30 min
DOR = DOR (Rattus norvegicus, UniProt P33533); test: Antagonism of the DOR agonist DPDPE; type: biochemical
Sequence of DOR (P33533 whole entry): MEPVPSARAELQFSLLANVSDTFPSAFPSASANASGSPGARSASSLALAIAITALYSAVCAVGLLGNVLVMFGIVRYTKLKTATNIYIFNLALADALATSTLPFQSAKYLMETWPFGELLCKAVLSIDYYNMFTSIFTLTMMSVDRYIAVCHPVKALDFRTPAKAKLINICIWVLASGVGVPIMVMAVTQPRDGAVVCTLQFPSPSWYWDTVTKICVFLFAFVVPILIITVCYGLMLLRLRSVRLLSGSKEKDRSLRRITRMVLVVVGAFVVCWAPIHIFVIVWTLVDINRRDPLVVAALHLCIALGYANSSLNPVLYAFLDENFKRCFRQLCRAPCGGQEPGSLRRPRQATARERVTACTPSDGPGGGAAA

C57BL/6 mice = test: Mouse warm water tail withdrawal; type: in vivo; conditions: 10 mg/kg ip
µ-opioid receptor (MOR) [6] = molecular target: T3, µ-opioid receptor (MOR); test: Agonist stimulation of [35S]GTPγS binding, C6-MOR membranes; type: biochemical; conditions: dns: does not stimulate
Summary of the method: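 C6 rat glioma cells stably expressing rat MOR were grown in DMEM/10% FBS. Membranes (10–20 µg protein) were incubated 1 h at 25 °C in 50 mM Tris-HCl, 100 mM NaCl, 5 mM MgCl2, pH 7.4, with 0.1 nM [35S]GTPγS, 30 µM GDP and varying compound concentrations. Samples were GF/C-filtered and scintillation-counted. Stimulation was expressed relative to 10 µM DAMGO.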

µ-opioid receptor (MOR) [7] = molecular target: T3, µ-opioid receptor (MOR); test: [3H]diprenorphine competitive displacement binding, C6-MOR membranes

T1 sequence (P33533 whole entry): as above

CC(=O)N1CC[C@@H](NC(=O)[C@@H](N)Cc2c(C)cc(O)cc2C)c2cc(CC3CCc4ccccc43)ccc21 (mixture of isomers) [14g, (S)-N-((R)-1-Acetyl-6-(((R/S)-2,3-dihydro-1H–inden-1-yl)methyl)-1,2,3,4-tetrahydroquinolin-4-yl)-2-amino-3-(4-hydroxy-2,6-dimethylphenyl)propanamide]
EC50 DOR (δ-opioid receptor (DOR) [1]): dns
% stimulation DOR (δ-opioid receptor (DOR) [1]): dns
pEC50 (κ-opioid receptor (KOR) [2]): < 6.00

Cc1cc(O)cc(C)c1C[C@H](N)C(=O)N[C@@H]1CCNc2ccc(CC3Cc4ccccc4C3)cc21 [14l, (S)-2-Amino-N-((R)-6-((2,3-dihydro-1H–inden-2-yl)methyl)-1,2,3,4-tetrahydroquinolin-4-yl)-3-(4-hydroxy-2,6-dimethylphenyl)propanamide]
% stimulation MOR (µ-opioid receptor (MOR) [3]): 86 (1) %

Cc1cc(O)cc(C)c1C[C@H](N)C(=O)N[C@@H]1CCNc2ccc(Cc3ccc4ccccc4c3)cc21 [14j, (S)-2-Amino-3-(4-hydroxy-2,6-dimethylphenyl)-N-((R)-6-(naphthalen-2-ylmethyl)-1,2,3,4-tetrahydroquinolin-4-yl)propanamide]
EC50 KOR (κ-opioid receptor (KOR) [4]): dns
% stimulation MOR (µ-opioid receptor (MOR) [3]): 96 (3) %
EC50 DOR (δ-opioid receptor (DOR) [5]): dns

Cc1cc(O)cc(C)c1C[C@H](N)C(=O)N[C@@H]1CCCc2ccc(Cc3cccc4ccccc34)cc21 [14p, (S)-2-Amino-3-(4-hydroxy-2,6-dimethylphenyl)-N-((R)-7-(naphthalen-1-ylmethyl)-1,2,3,4-tetrahydronaphthalen-1-yl)propanamide]
EC50 DOR (δ-opioid receptor (DOR) [1]): dns
% stimulation DOR (δ-opioid receptor (DOR) [1]): dns
EC50 KOR (κ-opioid receptor (KOR) [2]): dns ^d

Cc1cc(O)cc(C)c1C[C@H](N)C(=O)N[C@@H]1CCNc2ccc(CC3CCCCC3)cc21 [14b, (S)-2-Amino-N-((R)-6-(cyclohexylmethyl)-1,2,3,4-tetrahydroquinolin-4-yl)-3-(4-hydroxy-2,6-dimethylphenyl)propanamide]
EC50 DOR (δ-opioid receptor (DOR) [1]): dns
% stimulation DOR (δ-opioid receptor (DOR) [1]): dns

CC(=O)N1CC[C@@H](NC(=O)[C@@H](N)Cc2c(C)cc(O)cc2C)c2cc(Cc3cccc4ccccc34)ccc21 [14d, (S)-N-((R)-1-Acetyl-6-(naphthalen-1-ylmethyl)-1,2,3,4-tetrahydroquinolin-4-yl)-2-amino-3-(4-hydroxy-2,6-dimethylphenyl)propanamide]
EC50 DOR (δ-opioid receptor (DOR) [1]): dns
% stimulation DOR (δ-opioid receptor (DOR) [1]): dns
plasma stability (Plasma stability testing): fully stable
Kb (DOR): 27.5 nM
EC50 KOR (κ-opioid receptor (KOR) [2]): dns ^d

Cc1cc(O)cc(C)c1C[C@H](N)C(=O)N[C@@H]1CCCc2ccc(Cc3ccccc3)cc21 [14m, (S)-2-Amino-N-((R)-7-benzyl-1,2,3,4-tetrahydronaphthalen-1-yl)-3-(4-hydroxy-2,6-dimethylphenyl) propanamide]
EC50 DOR (δ-opioid receptor (DOR) [1]): dns
% stimulation DOR (δ-opioid receptor (DOR) [1]): dns
EC50 KOR (κ-opioid receptor (KOR) [2]): dns

Cc1cc(O)cc(C)c1C[C@H](N)C(=O)N[C@@H]1CCCc2ccc(Cc3ccc4ccccc4c3)cc21 [14o, (S)-2-Amino-3-(4-hydroxy-2,6-dimethylphenyl)-N-((R)-7-(naphthalen-2-ylmethyl)-1,2,3,4-tetrahydronaphthalen-1-yl)propanamide]
EC50 DOR (δ-opioid receptor (DOR) [1]): dns
% stimulation DOR (δ-opioid receptor (DOR) [1]): dns
EC50 KOR (κ-opioid receptor (KOR) [2]): dns

CC(=O)N1CC[C@@H](NC(=O)[C@@H](N)Cc2c(C)cc(O)cc2C)c2cc(Cc3ccccc3)ccc21 [14e, (S)-N-((R)-1-Acetyl-6-benzyl-1,2,3,4-tetrahydroquinolin-4-yl)-2-amino-3-(4-hydroxy-2,6-dimethylphenyl)propanamide]
% stimulation DOR (δ-opioid receptor (DOR) [1]): 26 (3) %

CC(=O)N1CC[C@@H](NC(=O)[C@@H](N)Cc2c(C)cc(O)cc2C)c2cc(Cc3ccc4ccccc4c3)ccc21 [14a, (S)-N-((R)-1-Acetyl-6-(naphthalen-2-ylmethyl)-1,2,3,4-tetrahydroquinolin-4-yl)-2-amino-3-(4-hydroxy-2,6-dimethylphenyl)propanamide]
EC50 DOR (δ-opioid receptor (DOR) [1]): dns
% stimulation DOR (δ-opioid receptor (DOR) [1]): dns
plasma stability (Plasma stability testing): fully stable
Kb (DOR): 1.98 nM
duration of maximal antinociception (C57BL/6 mice; mouse WWTW time course): approximately 200 min
duration of action compared to 14i (C57BL/6 mice; mouse WWTW, relative to original lead 14i): greater than 3 times
EC50 KOR (κ-opioid receptor (KOR) [2]): dns ^d

CC(=O)N1CC[C@@H](NC(=O)[C@@H](N)Cc2c(C)cc(O)cc2C)c2cc(CC3Cc4ccccc4C3)ccc21 [14f, (S)-N-((R)-1-Acetyl-6-((2,3-dihydro-1H–inden-2-yl)methyl)-1,2,3,4-tetrahydroquinolin-4-yl)-2-amino-3-(4-hydroxy-2,6-dimethylphenyl)propanamide]
EC50 DOR (δ-opioid receptor (DOR) [1]): dns
% stimulation DOR (δ-opioid receptor (DOR) [1]): dns

CC(=O)N1CC[C@@H](NC(=O)[C@@H](N)Cc2c(C)cc(O)cc2C)c2cc(CC3CCCCC3)ccc21 [14c, (S)-N-((R)-1-Acetyl-6-(cyclohexylmethyl)-1,2,3,4-tetrahydroquinolin-4-yl)-2-amino-3-(4-hydroxy-2,6-dimethylphenyl)propanamide]
% stimulation DOR (δ-opioid receptor (DOR) [1]): 26 (5) %

Cc1cc(O)cc(C)c1C[C@H](N)C(=O)N[C@@H]1CCNc2ccc(CC3CCc4ccccc43)cc21 (mixture of isomers) [14h, (S)-2-Amino-N-((R)-6-(((R/S)-2,3-dihydro-1H–inden-1-yl)methyl)-1,2,3,4-tetrahydroquinolin-4-yl)-3-(4-hydroxy-2,6-dimethylphenyl)propanamide]
EC50 DOR (δ-opioid receptor (DOR) [1]): dns
% stimulation DOR (δ-opioid receptor (DOR) [1]): dns

Cc1cc(O)cc(C)c1C[C@H](N)C(=O)N[C@@H]1CCNc2ccc(Cc3cccc4ccccc34)cc21 [14k, (S)-2-Amino-3-(4-hydroxy-2,6-dimethylphenyl)-N-((R)-6-(naphthalen-1-ylmethyl)-1,2,3,4-tetrahydroquinolin-4-yl)propanamide]
EC50 KOR (κ-opioid receptor (KOR) [4]): dns
% stimulation MOR (µ-opioid receptor (MOR) [3]): 93 (5) %

Cc1cc(O)cc(C)c1C[C@H](N)C(=O)N[C@@H]1CCCc2ccc(CC3CCCCC3)cc21 [14n, (S)-2-Amino-N-((R)-7-(cyclohexylmethyl)-1,2,3,4-tetrahydronaphthalen-1-yl)-3-(4-hydroxy-2,6-dimethylphenyl)propanamide]
EC50 DOR (δ-opioid receptor (DOR) [1]): dns
% stimulation DOR (δ-opioid receptor (DOR) [1]): dns
EC50 MOR (µ-opioid receptor (MOR) [6]; [35S]GTPγS binding, mean (S.E.M.), n=3): dns
% stimulation MOR (µ-opioid receptor (MOR) [6]; percent maximal stimulation relative to DAMGO at 10 µM): dns
pKi (µ-opioid receptor (MOR) [7]): 9.92

From article PMC4772774 (Journal of medicinal chemistry, 2015)
